B1: truncated protein: recombinant form of human pol α with the last 67 amino acids removed (protein, UniProt P09884 1-1395, looked up, fragment)
chain: MAPVHGDDSLSDSGSFVSSRARREKKSKKGRQEALERLKKAKAGEKYKYEVEDFTGVYEEVDEEQYSKLVQARQDDDWIVDDDGIGYVEDGREIFDDDLEDDALDADEKGKDGKARNKDKRNVKKLAVTKPNNIKSMFIACAGKKTADKAVDLSKDGLLGDILQDLNTETPQITPPPVMILKKKRSIGASPNPFSVHTATAVPSGKIASPVSRKEPPLTPVPLKRAEFAGDDVQVESTEEEQESGAMEFEDGDFDEPMEVEEVDLEPMAAKAWDKESEPAEEVKQEADSGKGTVSYLGSFLPDVSCWDIDQEGDSSFSVQEVQVDSSHLPLVKGADEEQVFHFYWLDAYEDQYNQPGVVFLFGKVWIESAETHVSCCVMVKNIERTLYFLPREMKIDLNTGKETGTPISMKDVYEEFDEKIATKYKIMKFKSKPVEKNYAFEIPDVPEKSEYLEVKYSAEMPQLPQDLKGETFSHVFGTNTSSLELFLMNRKIKGPCWLEVKSPQLLNQPVSWCKVEAMALKPDLVNVIKDVSPPPLVVMAFSMKTMQNAKNHQNEIIAMAALVHHSFALDKAAPKPPFQSHFCVVSKPKDCIFPYAFKEVIEKKNVKVEVAATERTLLGFFLAKVHKIDPDIIVGHNIYGFELEVLLQRINVCKAPHWSKIGRLKRSNMPKLGGRSGFGERNATCGRMICDVEISAKELIRCKSYHLSELVQQILKTERVVIPMENIQNMYSESSQLLYLLEHTWKDAKFILQIMCELNVLPLALQITNIAGNIMSRTLMGGRSERNEFLLLHAFYENNYIVPDKQIFRKPQQKLGDEDEEIDGDTNKYKKGRKKAAYAGGLVLDPKVGFYDKFILLLDFNSLYPSIIQEFNICFTTVQRVASEAQKVTEDGEQEQIPELPDPSLEMGILPREIRKLVERRKQVKQLMKQQDLNPDLILQYDIRQKALKLTANSMYGCLGFSYSRFYAKPLAALVTYKGREILMHTKEMVQKMNLEVIYGDTDSIMINTNSTNLEEVFKLGNKVKSEVNKLYKLLEIDIDGVFKSLLLLKKKKYAALVVEPTSDGNYVTKQELKGLDIVRRDWCDLAKDTGNFVIGQILSDQSRDTIVENIQKRLIEIGENVLNGSVPVSQFEINKALTKDPQDYPDKKSLPHVHVALWINSQGGRKVKAGDTVSYVICQDGSNLTASQRAYAPEQLQKQDNLTIDTQYYLAQQIHPVVARICEPIDGIDAVLIATWLGLDPTQFRVHHYHKDEENDALLGGPAQLTDEEKYRDCERFKCPCPTCGTENIYDNVFDGSGTDMEPSLYRCSNIDCKASPLTFTVQLSNKLIMDIRRFIKKYYDGWLICEEPTCRNRTRHLPLQFSRTGPLCPACMKATLQPEYSDKSLYTQLCFY
B2: Pol1 1–1452: Pol1 allele with the sequence encoding the last 16 amino acids removed (protein)
chain: MSSKSEKLEKLRKLQAARNGTSIDDYEGDESDGDRIYDEIDEKEYRARKRQELLHDDFVVDDDGVGYVDRGVEEDWREVDNSSSDEDTGNLASKDSKRKKNIKREKDHQITDMLRTQHSKSTLLAHAKKSQKKSIPIDNFDDILGEFESGEVEKPNILLPSKLRENLNSSPTSEFKSSIKRVNGNDESSHDAGISKKVKIDPDSSTDKYLEIESSPLKLQSRKLRYANDVQDLLDDVENSPVVATKRQNVLQDTLLANPPSAQSLADEEDDEDSDEDIILKRRTMRSVTTTRRVNIDSRSNPSTSPFVTAPGTPIGIKGLTPSKSLQSNTDVATLAVNVKKEDVVDPETDTFQMFWLDYCEVNNTLILFGKVKLKDDNCVSAMVQINGLCRELFFLPREGKTPTDIHEEIIPLLMDKYGLDNIRAKPQKMKYSFELPDIPSESDYLKVLLPYQTPKSSRDTIPSDLSSDTFYHVFGGNSNIFESFVIQNRIMGPCWLDIKGADFNSIRNASHCAVEVSVDKPQNITPTTTKTMPNLRCLSLSIQTLMNPKENKQEIVSITLSAYRNISLDSPIPENIKPDDLCTLVRPPQSTSFPLGLAALAKQKLPGRVRLFNNEKAMLSCFCAMLKVEDPDVIIGHRLQNVYLDVLAHRMHDLNIPTFSSIGRRLRRTWPEKFGRGNSNMNHFFISDICSGRLICDIANEMGQSLTPKCQSWDLSEMYQVTCEKEHKPLDIDYQNPQYQNDVNSMTMALQENITNCMISAEVSYRIQLLTLTKQLTNLAGNAWAQTLGGTRAGRNEYILLHEFSRNGFIVPDKEGNRSRAQKQRQNEENADAPVNSKKAKYQGGLVFEPEKGLHKNYVLVMDFNSLYPSIIQEFNICFTTVDRNKEDIDELPSVPPSEVDQGVLPRLLANLVDRRREVKKVMKTETDPHKRVQCDIRQQALKLTANSMYGCLGYVNSRFYAKPLAMLVTNKGREILMNTRQLAESMNLLVVYGDTDSVMIDTGCDNYADAIKIGLGFKRLVNERYRLLEIDIDNVFKKLLLHAKKKYAALTVNLDKNGNGTTVLEVKGLDMKRREFCPLSRDVSIHVLNTILSDKDPEEALQEVYDYLEDIRIKVETNNIRIDKYKINMKLSKDPKAYPGGKNMPAVQVALRMRKAGRVVKAGSVITFVITKQDEIDNAADTPALSVAERAHALNEVMIKSNNLIPDPQYYLEKQIFAPVERLLERIDSFNVVRLSEALGLDSKKYFRREGGNNNGEDINNLQPLETTITDVERFKDTVTLELSCPSCDKRFPFGGIVSSNYYRVSYNGLQCKHCEQLFTPLQLTSQIEHSIRAHISLYYAGWLQCDDSTCGIVTRQVSVFGKRCLNDGCTGVMRYKYSDKQLYNQLLYFDSLFDCEKNKKQELKPIYLPDDLDYPKEQLTESSIKALTEQNRELMETGRSVVQKYLNDC
modifications: left off: 9MYC, end not stated, kept
B3: Pol1-F1463A (protein)
chain: MSSKSEKLEKLRKLQAARNGTSIDDYEGDESDGDRIYDEIDEKEYRARKRQELLHDDFVVDDDGVGYVDRGVEEDWREVDNSSSDEDTGNLASKDSKRKKNIKREKDHQITDMLRTQHSKSTLLAHAKKSQKKSIPIDNFDDILGEFESGEVEKPNILLPSKLRENLNSSPTSEFKSSIKRVNGNDESSHDAGISKKVKIDPDSSTDKYLEIESSPLKLQSRKLRYANDVQDLLDDVENSPVVATKRQNVLQDTLLANPPSAQSLADEEDDEDSDEDIILKRRTMRSVTTTRRVNIDSRSNPSTSPFVTAPGTPIGIKGLTPSKSLQSNTDVATLAVNVKKEDVVDPETDTFQMFWLDYCEVNNTLILFGKVKLKDDNCVSAMVQINGLCRELFFLPREGKTPTDIHEEIIPLLMDKYGLDNIRAKPQKMKYSFELPDIPSESDYLKVLLPYQTPKSSRDTIPSDLSSDTFYHVFGGNSNIFESFVIQNRIMGPCWLDIKGADFNSIRNASHCAVEVSVDKPQNITPTTTKTMPNLRCLSLSIQTLMNPKENKQEIVSITLSAYRNISLDSPIPENIKPDDLCTLVRPPQSTSFPLGLAALAKQKLPGRVRLFNNEKAMLSCFCAMLKVEDPDVIIGHRLQNVYLDVLAHRMHDLNIPTFSSIGRRLRRTWPEKFGRGNSNMNHFFISDICSGRLICDIANEMGQSLTPKCQSWDLSEMYQVTCEKEHKPLDIDYQNPQYQNDVNSMTMALQENITNCMISAEVSYRIQLLTLTKQLTNLAGNAWAQTLGGTRAGRNEYILLHEFSRNGFIVPDKEGNRSRAQKQRQNEENADAPVNSKKAKYQGGLVFEPEKGLHKNYVLVMDFNSLYPSIIQEFNICFTTVDRNKEDIDELPSVPPSEVDQGVLPRLLANLVDRRREVKKVMKTETDPHKRVQCDIRQQALKLTANSMYGCLGYVNSRFYAKPLAMLVTNKGREILMNTRQLAESMNLLVVYGDTDSVMIDTGCDNYADAIKIGLGFKRLVNERYRLLEIDIDNVFKKLLLHAKKKYAALTVNLDKNGNGTTVLEVKGLDMKRREFCPLSRDVSIHVLNTILSDKDPEEALQEVYDYLEDIRIKVETNNIRIDKYKINMKLSKDPKAYPGGKNMPAVQVALRMRKAGRVVKAGSVITFVITKQDEIDNAADTPALSVAERAHALNEVMIKSNNLIPDPQYYLEKQIFAPVERLLERIDSFNVVRLSEALGLDSKKYFRREGGNNNGEDINNLQPLETTITDVERFKDTVTLELSCPSCDKRFPFGGIVSSNYYRVSYNGLQCKHCEQLFTPLQLTSQIEHSIRAHISLYYAGWLQCDDSTCGIVTRQVSVFGKRCLNDGCTGVMRYKYSDKQLYNQLLYFDSLFDCEKNKKQELKPIYLPDDLDYPKEQLTESSIKALTEQNRELMETGRSVVQKYLNDCGRRYVDMTSIADFMLN
modifications: left off: 9MYC, end not stated, kept

What was measured:
[1] = tested on: B subunit; settings: last 67 amino acids of recombinant human pol α removed; cited from earlier work
[2] = tested on: B subunit Pol12; experiment: Immunoprecipitation from yeast extracts and mass spectrometry, B subunit; type: cell-based, Saccharomyces cerevisiae; settings: diploid yeast, anti-Myc beads, spectral counts
How it was run: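 Diploid strains grown asynchronously in YPD (1% yeast extract, 2% peptone, 40 μg/ml adenine, 2% glucose). Extracts made from 250 ml mid-log culture (2.5 × 10^9 cells) with 100 mM potassium acetate, then Benzonase-digested (800 units, 30 min, 4 °C). Tagged protein immunoprecipitated on anti-Myc (9E10) magnetic beads. Eluate run 1 cm into SDS gel, cut into 10 bands, trypsin-digested, and analysed by mass spectrometry.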

[3] = tested on: yeast cells; experiment: Tetrad analysis, colony formation and growth of yeast cells; type: cell-based, Saccharomyces cerevisiae; settings: tetrad analysis of meiotic progeny of heterozygous diploid, rich medium YPD
How it was run: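 Heterozygous diploids, each carrying one wild-type POL1 copy and one mutant pol1 allele (C-terminal truncation or point mutant), were sporulated. Meiotic progeny were scored by tetrad analysis for germination and colony growth. Medium was rich YPD: 1% yeast extract, 2% peptone, 40 μg/ml adenine, 2% glucose as sole carbon source.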

[4] = tested on: Pol12; experiment: Immunoprecipitation and immunoblotting, Pol12; type: cell-based, Saccharomyces cerevisiae; settings: diploid yeast, anti-HA beads, native cell extracts, immunoblotting
[5] = tested on: primase; experiment: Immunoprecipitation and immunoblotting, primase; type: cell-based, Saccharomyces cerevisiae; settings: diploid yeast, anti-HA beads, immunoblotting
[6] = tested on: primase; experiment: Immunoprecipitation from yeast extracts and mass spectrometry, primase; type: cell-based, Saccharomyces cerevisiae; settings: diploid yeast, anti-Myc beads, spectral counts
How it was run: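 Asynchronous diploid cultures were grown in YPD. Extracts were made from 250 ml of mid-log cells (2.5 × 10^9) with 100 mM potassium acetate. DNA was digested with 800 units of Benzonase for 30 min at 4 °C before capture on 9E10 magnetic beads. Each sample was run 1 cm into an SDS gel, cut into 10 bands, trypsin-digested and analysed by mass spectrometry.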

[7] = tested on: other replisome components; experiment: Immunoprecipitation and immunoblotting, replisome components; type: cell-based, Saccharomyces cerevisiae; settings: diploid yeast, anti-HA beads, native cell extracts, immunoblotting; relative to wild-type Pol1
[8] = tested on: S phase checkpoint pathway (Mec1); experiment: Dependence of viability on S phase checkpoint; type: cell-based, Saccharomyces cerevisiae

Molecule	interaction with the B subunit [1]	association with B subunit Pol12 [2]	colony formation / viability and growth [3]	association with Pol12 [4]	interaction with primase, native cell extracts ([5]; native extracts)	interaction with primase, formaldehyde-treated cells ([5]; cells treated with 1% formaldehyde, 25 min, 24 °C)	co-purification with primase [6]	co-purification with other replisome components [7]	dependence for survival on checkpoint kinases ([8]; Mec1 and Rad53, data not shown)	survival in combination with mec1Δ ([8]; pol1-F1463A combined with mec1Δ (SML1 deleted))	dependence of viability on checkpoint kinase ([8]; sml1Δ mec1Δ background)
B1	abolished interaction with the B subunit										
B2		as efficiently as wild-type Pol1	not able to form colonies	all associated equally well with Pol12							
B3		as efficiently as wild-type Pol1		all associated equally well with Pol12	neither of the mutated forms interacted with primase	neither of the mutated forms interacted with primase	neither of the mutated alleles of Pol1 co-purified with primase	slightly weaker than for wild-type Pol1	dependence for survival on the checkpoint kinases Mec1 and Rad53	die after a couple of rounds of cell division	completely dependent upon the Mec1 checkpoint kinase

From article PMC3390648 (The Journal of Biological Chemistry, 2012)
